The test system of experiment [1] is HeLa. Briefly: Cytotoxicity against human HeLa cells at 100 uM after 72 hrs by MTS assay. Type of experiment: functional. In a few lines:
(§1)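 Cells kept in folate-free RPMI with 10% FBS and 1% pen/strep (KB, HeLa) or DMEM with 10% FBS and 1% pen/strep (A549). For the assay, cells were plated in folate-free RPMI for 24 h, then drug-treated for 72 h at 0.1% DMSO. Viability was read by MTS. Mean ± SD from at least 2 independent triplicate experiments.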
On the technique in general: Tetrazolium dyes change colour on reduction, which living cells bring about.

For experiment [2], the target named is T1, Protein deacetylase HDAC6 (Homo sapiens, UniProt Q9UBN7).
T1 sequence (Q9UBN7 whole entry): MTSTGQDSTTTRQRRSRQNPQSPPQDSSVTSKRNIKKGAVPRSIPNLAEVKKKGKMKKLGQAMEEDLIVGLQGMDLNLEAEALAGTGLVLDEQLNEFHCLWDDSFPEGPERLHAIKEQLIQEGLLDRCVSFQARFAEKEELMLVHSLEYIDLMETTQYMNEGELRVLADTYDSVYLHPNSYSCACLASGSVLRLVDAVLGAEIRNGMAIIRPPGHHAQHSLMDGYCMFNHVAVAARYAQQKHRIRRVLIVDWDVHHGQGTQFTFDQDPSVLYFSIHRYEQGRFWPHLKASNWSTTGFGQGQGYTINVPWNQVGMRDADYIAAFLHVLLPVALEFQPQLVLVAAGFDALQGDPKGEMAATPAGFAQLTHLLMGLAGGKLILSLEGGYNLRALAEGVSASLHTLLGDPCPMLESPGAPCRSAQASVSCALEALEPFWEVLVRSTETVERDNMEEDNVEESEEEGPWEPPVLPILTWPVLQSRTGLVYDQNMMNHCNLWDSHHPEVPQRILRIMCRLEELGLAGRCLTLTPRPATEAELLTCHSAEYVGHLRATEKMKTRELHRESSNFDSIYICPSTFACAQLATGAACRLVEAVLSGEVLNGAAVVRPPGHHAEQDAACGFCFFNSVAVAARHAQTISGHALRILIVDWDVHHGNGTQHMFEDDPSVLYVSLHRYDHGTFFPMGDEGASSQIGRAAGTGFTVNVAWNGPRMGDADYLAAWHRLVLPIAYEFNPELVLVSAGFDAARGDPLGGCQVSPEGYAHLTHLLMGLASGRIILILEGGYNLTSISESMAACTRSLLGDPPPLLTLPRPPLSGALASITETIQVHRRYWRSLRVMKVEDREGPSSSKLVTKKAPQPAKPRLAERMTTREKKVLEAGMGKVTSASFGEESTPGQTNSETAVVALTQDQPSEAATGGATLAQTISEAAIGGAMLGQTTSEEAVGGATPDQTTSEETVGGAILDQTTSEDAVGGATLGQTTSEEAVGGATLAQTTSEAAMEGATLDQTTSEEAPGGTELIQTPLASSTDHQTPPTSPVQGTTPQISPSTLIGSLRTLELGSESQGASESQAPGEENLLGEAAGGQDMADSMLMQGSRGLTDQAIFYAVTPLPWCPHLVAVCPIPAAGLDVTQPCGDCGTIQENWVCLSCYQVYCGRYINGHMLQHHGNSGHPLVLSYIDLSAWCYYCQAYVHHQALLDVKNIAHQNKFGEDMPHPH
Description: Inhibition of HDAC6 (unknown origin) after 60 mins by MALDI mass spectrometry.

The target in experiment [3] is T2, Histone deacetylase 8 (Homo sapiens, UniProt Q9BY41).
T2 sequence (Q9BY41 whole entry): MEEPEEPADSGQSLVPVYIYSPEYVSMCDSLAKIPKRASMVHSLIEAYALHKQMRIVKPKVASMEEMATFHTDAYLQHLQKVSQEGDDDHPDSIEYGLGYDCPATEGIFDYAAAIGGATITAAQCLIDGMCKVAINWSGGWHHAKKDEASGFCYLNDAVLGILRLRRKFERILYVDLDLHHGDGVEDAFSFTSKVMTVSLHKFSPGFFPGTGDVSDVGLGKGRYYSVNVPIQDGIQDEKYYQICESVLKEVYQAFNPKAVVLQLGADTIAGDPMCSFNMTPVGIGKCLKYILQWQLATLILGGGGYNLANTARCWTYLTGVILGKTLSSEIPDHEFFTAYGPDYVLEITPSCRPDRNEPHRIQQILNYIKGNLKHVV
Description: Inhibition of His-tagged HDAC8 (unknown origin) expressed in Escherichia coli BL21(DE3) after 60 mins by MALDI mass spectrometry.

For experiment [4], the target named is T3, Histone deacetylase 1 (Homo sapiens, UniProt Q13547). Briefly: Inhibition of HDAC1 (unknown origin) after 60 mins by MALDI mass spectrometry.
T3 sequence (Q13547 whole entry): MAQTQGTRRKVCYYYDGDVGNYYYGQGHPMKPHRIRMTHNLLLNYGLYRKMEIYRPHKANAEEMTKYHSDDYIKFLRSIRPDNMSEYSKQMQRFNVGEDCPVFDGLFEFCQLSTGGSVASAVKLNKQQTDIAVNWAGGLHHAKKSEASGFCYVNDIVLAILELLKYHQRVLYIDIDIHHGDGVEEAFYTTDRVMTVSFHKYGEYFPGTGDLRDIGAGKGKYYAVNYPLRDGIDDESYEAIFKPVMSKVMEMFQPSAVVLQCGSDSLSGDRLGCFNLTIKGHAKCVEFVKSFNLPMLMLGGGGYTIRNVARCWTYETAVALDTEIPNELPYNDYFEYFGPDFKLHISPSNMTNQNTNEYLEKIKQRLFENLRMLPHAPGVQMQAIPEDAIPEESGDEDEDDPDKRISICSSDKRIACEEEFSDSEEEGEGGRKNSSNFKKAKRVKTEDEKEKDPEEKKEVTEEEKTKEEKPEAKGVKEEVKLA
The subject of experiment [5] is KB. Description: Cytotoxicity against human KB cells at 100 uM after 72 hrs by MTS assay. Type of experiment: functional. In a few lines:
as §1

Experiment [6] relates to KB. Description: Cytotoxicity against human KB cells after 72 hrs by MTS assay. It counts as functional, cell-based.
In experiment [7] the test system is A549. Briefly: Cytotoxicity against human A549 cells at 100 uM after 72 hrs by MTS assay. It counts as functional. The settings on record: A549, 72 h. In a few lines:
as §1

In experiment [8] the target is T4, Protein deacetylase HDAC6 (Homo sapiens) (UniProt Q9UBN7).
T4 sequence (whole entry): T1 sequence (Q9UBN7 whole entry)
Description: Inhibition of HDAC6 in human KB cells assessed as increase in tubulin acetylation at >= IC50 after 4 hrs by Western blotting analysis. It counts as cell-based. In a few lines: (§2)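 KB cells were plated for 24 h, then compound-treated for 4 h (tubulin acetylation) or 24 h (histone H4 acetylation). Cells were PBS-washed and lysed in CelLytic M with protease inhibitor cocktail. Protein was Bradford-quantified and equal amounts were resolved by SDS-PAGE at 100 V. Detection used IRDye680 and IRDye800 secondary antibodies.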
On the technique in general: Immunoblotting shows a protein as a band on a membrane.

Experiment [9] concerns the target T5, Histone deacetylase 8 (Homo sapiens) (UniProt Q9BY41).
T5 sequence (whole entry): T2 sequence (Q9BY41 whole entry)
Briefly: Inhibition of His-tagged HDAC8 (unknown origin) expressed in Escherichia coli BL21(DE3) at 10 uM after 60 mins by MALDI mass spectrometry. In a few lines:
(§3)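 Enzyme (250 nM) was incubated with inhibitor for 60 min at 37 °C in Tris-HCl pH 8.0 buffer containing NaCl, KCl, MgCl2 and BSA. Substrates were GRK(ac)FGC for HDAC1/HDAC8 and GRK(ac)YGC for HDAC6. Reactions were TSA-quenched, immobilized on maleimide SAMs and read by MALDI (SAMDI); deacetylation was taken as the product fraction.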

The target in experiment [10] is T4, Protein deacetylase HDAC6 (Homo sapiens). Description: Inhibition of His-tagged HDAC6 (unknown origin) expressed in Escherichia coli BL21(DE3) at 10 uM after 60 mins by MALDI mass spectrometry. In a few lines: as §3
In experiment [11] the target is T3, Histone deacetylase 1. Briefly: Inhibition of His-tagged HDAC1 (unknown origin) expressed in Escherichia coli BL21(DE3) at 10 uM after 60 mins by MALDI mass spectrometry. In a few lines:
as §3

For experiment [12], the species on record is Homo sapiens. Description: Selectivity ratio of IC50 for His-tagged HDAC8 (unknown origin) to IC50 for His-tagged HDAC6 (unknown origin). In a few lines:
as §3

Experiment [13] is filed under the species Homo sapiens. Briefly: Selectivity ratio of IC50 for His-tagged HDAC1 (unknown origin) to IC50 for His-tagged HDAC6 (unknown origin). In a few lines:
as §3

Experiment [14] addresses T4, Protein deacetylase HDAC6 (Homo sapiens). Description: Inhibition of HDAC6 in human KB cells assessed as increase in tubulin acetylation at 100 uM after 4 hrs by Western blotting analysis. Type of experiment: cell-based. In a few lines: as §2
Experiment [15] relates to KB. Briefly: Cytotoxicity against human KB cells at 25 uM after 72 hrs by MTS assay in presence of folic acid.
Experiment [16] concerns HeLa. Description: Cytotoxicity against human HeLa cells after 72 hrs by MTS assay. It counts as functional, cell-based.

pIC50: −log10 of the molar value. The source made the active and inactive calls. The rule behind the calls is not given here.

The term inhibition denotes the relative decrease from the control value, in per cent. High values mean a response far below the control, low ones a response near the control. As a reminder, the pIC50 is the IC50 on a negative log10 scale, so that one unit is a factor of ten. For `Nc1nc2ncc(CNc3ccc(C(=O)N[C@@H](CCC(=O)NCCCCCCCC(=O)NO)C(=O)O)cc3)nc2c(=O)[nH]1`, the inhibition at 100 µM in experiment [1] and in experiment [5] was below 20% in each case. The figures for the pIC50 in [2], in [3] and in [4] were 6.71, 5.63 and 5.74, respectively.
Consider `Nc1nc2ncc(CNc3ccc(C(=O)NCCCCCCC(=O)NO)cc3)nc2c(=O)[nH]1`, for which the pIC50 is 4.27 in experiment [6], 7.91 in experiment [2], 5.97 in experiment [3] and 7.63 in experiment [4]. Further, the results for the inhibition at 100 µM in experiment [1] and in [7] were 34% and below 20%, respectively. For the same compound, the result in experiment [8] was Active.
Take `Nc1nc2ncc(CNc3ccc(C(=O)NCCCCCC(=O)NO)cc3)nc2c(=O)[nH]1`: the inhibition at 100 µM is below 20% in experiment [1] and 25% in experiment [5]. Further, the pIC50 in [2] is 7.36; in experiment [4], 7.10. The same compound registered an inhibition in experiment [9] of 41%.
As to `Nc1nc2ncc(CNc3ccc(C(=O)NCCCCCCCCC(=O)NO)cc3)nc2c(=O)[nH]1`, the inhibition at 100 µM in experiment [1] stood at 35%; in experiment [5], 33%. Also, the values for the pIC50 in experiment [2], in experiment [3] and in [4] were 7.99, 5.12 and 6.28, respectively.
Take `Nc1nc2ncc(CNc3ccc(C(=O)NCCCCC(=O)NO)cc3)nc2c(=O)[nH]1`: the inhibition at 100 µM in experiment [1] and in experiment [5] was below 20% each time. For the same compound, the pIC50 is 6.67 in experiment [2] and 5.21 in experiment [4]. In [9], this compound came in with an inhibition of 39%.
For the compound `Nc1nc2ncc(CNc3ccc(C(=O)N[C@@H](CCC(=O)NCCCC(=O)Nc4cc(-c5cccs5)ccc4N)C(=O)O)cc3)nc2c(=O)[nH]1`, the inhibition came to 22.8% in experiment [10] and 23% in [9]. In addition, the pIC50 in [4] was 5.53.
As for `Nc1nc2ncc(CNc3ccc(C(=O)NCCCC(=O)NO)cc3)nc2c(=O)[nH]1`, the inhibition at 100 µM in experiment [1] and in experiment [5] was below 20% throughout. Further, the figures for the inhibition in experiment [11] and in experiment [9] were 22.1% and 25%, respectively. The pIC50 in [2] is 5.84.
Turning to `Nc1nc2ncc(CNc3ccc(C(=O)N[C@@H](CCC(=O)NCCCCCCCC(=O)Nc4cc(-c5cccs5)ccc4N)C(=O)O)cc3)nc2c(=O)[nH]1`, in [10], the inhibition is below 20%. For the same compound, the pIC50 was 5.00 in experiment [3] and 6.54 in [4].
For `Nc1nc2ncc(CNc3ccc(C(=O)NO)cc3)nc2c(=O)[nH]1`, the values for the Ratio IC50 in experiment [12] and in experiment [13] were 32 and 130, respectively. The figures for the pIC50 in experiment [2], in experiment [3] and in experiment [4] were 7.75, 6.24 and 5.62, respectively. The outcome in experiment [14] was Active.
For the compound `Nc1nc2ncc(CNc3ccc(C(=O)NCCCCCCCC(=O)NO)cc3)nc2c(=O)[nH]1`, the pIC50 in experiment [6] was 4.52; in [2], 7.26; in experiment [3] it was 5.03; in experiment [4] it was 7.79; in [16], 4.25. Besides, the outcome in experiment [15] was inactive. In addition, the inhibition at 100 µM in experiment [7] was below 20%. Further, in experiment [8], the result was Active.
Take `Nc1nc2ncc(CNc3ccc(C(=O)N[C@@H](CCC(=O)NCCCCCCC(=O)NO)C(=O)O)cc3)nc2c(=O)[nH]1`: the inhibition at 100 µM in experiment [1] and in [5] was below 20% in each case. In addition, the negative-log IC50 (pIC50) in experiment [2] was 6.88; in experiment [3], 5.62; in experiment [4], 5.75.
For `Nc1nc2ncc(CNc3ccc(C(=O)N[C@@H](CCC(=O)NO)C(=O)O)cc3)nc2c(=O)[nH]1`, the inhibition in [10], in experiment [11] and in experiment [9] was below 20% each time.
In the case of `Nc1nc2ncc(CNc3ccc(C(=O)N[C@@H](CCC(=O)NCCCCCCCCC(=O)NO)C(=O)O)cc3)nc2c(=O)[nH]1`, the pIC50 was 6.75 in experiment [2], 5.81 in experiment [3] and 5.56 in experiment [4].
For the compound `Nc1nc2ncc(CNc3ccc(C(=O)NCCCCCCCCCC(=O)NO)cc3)nc2c(=O)[nH]1`, the inhibition at 100 µM is 36% in experiment [1] and 47% in [5]. Besides, the values for the inhibition in experiment [11] and in experiment [9] were 53% and 40%, respectively. In [2], the pIC50 is 6.32.
As for `Nc1nc2ncc(CNc3ccc(C(=O)N[C@@H](CCC(=O)NCCCCCCC(=O)Nc4cc(-c5cccs5)ccc4N)C(=O)O)cc3)nc2c(=O)[nH]1`, the inhibition in [10] and in [9] was below 20% in each case. The compound further gave a pIC50 in experiment [4] of 6.36.
The compound `CC(=O)Nc1ccc(C(=O)Nc2cc(-c3cccs3)ccc2N)cc1` had a negative-log IC50 (pIC50) in [6] of 5.28.
In the case of `Nc1nc2ncc(CNc3ccc(C(=O)N[C@@H](CCC(=O)NCCCC(=O)NO)C(=O)O)cc3)nc2c(=O)[nH]1`, the inhibition in [11] was below 20%; in experiment [9], 40%. This compound also gave a pIC50 in [2] of 5.09.
Take `Nc1nc2ncc(CNc3ccc(C(=O)N[C@@H](CCC(=O)NCCCCCCCCC(=O)Nc4cc(-c5cccs5)ccc4N)C(=O)O)cc3)nc2c(=O)[nH]1`: the inhibition in experiment [10] and in [9] was below 20% throughout. In [4], this compound gave a pIC50 of 6.51.

(Values after ChEMBL document CHEMBL3414552, “Design and structure activity relationship of tumor-homing histone deacetylase inhibitors conjugated to folic and pteroic acids” (Eur J Med Chem, 2015).)
